# Results from paper PMC3549054 (Biochemistry, 2012).
# Entries after “also recorded” stand apart in the source; their conditions may differ. Like-named read-outs stand apart in the source and are kept apart here.
# Legend:
# [1] = biological target: Fe(II)-GAPDH (ferrous rGAPDH-heme) (Oryctolagus cuniculus, UniProt P46406); assay: Stopped-flow kinetics of CO binding to Fe; set-up: species or system rabbit
# CBS = conditions: ref [44]; cited from earlier work
# rabbit GAPDH = rabbit GAPDH (Oryctolagus cuniculus, UniProt P46406); assay: UV-visible binding of protoporphyrin IX analogs to rabbit GAPDH
# Sequence of rabbit GAPDH (P46406 2-333 limits assumed): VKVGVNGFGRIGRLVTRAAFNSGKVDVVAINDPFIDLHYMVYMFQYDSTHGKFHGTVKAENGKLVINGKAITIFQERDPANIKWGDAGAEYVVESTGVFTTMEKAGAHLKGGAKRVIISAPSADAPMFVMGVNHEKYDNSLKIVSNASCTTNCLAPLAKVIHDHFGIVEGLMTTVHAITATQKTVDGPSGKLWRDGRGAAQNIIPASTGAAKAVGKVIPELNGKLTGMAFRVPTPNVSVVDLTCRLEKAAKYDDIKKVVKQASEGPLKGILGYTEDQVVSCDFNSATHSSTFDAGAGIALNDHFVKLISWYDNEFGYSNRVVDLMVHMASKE
# rGAPDH [2] = biological target: T1, rGAPDH (Oryctolagus cuniculus, UniProt P46406); assay: Ethoxylation of His residues with DEPC, then heme binding by UV-vis; assay type: biochemical, rabbit; conditions: 15 mM DEPC, 2 h on ice
# T1 sequence (P46406 2-333 limits assumed): as above
# How it was run: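 Recombinant rabbit GAPDH (N-His6, E. coli BL21(DE3), Ni-NTA purified), 100 µM apo or preformed with 20 µM heme, treated with 15 mM DEPC on ice in 40 mM EPPS pH 7.6, 150 mM NaCl, 10% glycerol. Excess DEPC removed by three buffer exchanges on 10 kDa spin columns. Protein diluted to ~40 µM; UV-vis spectra taken before and after adding 8 µM fresh hemin.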
# Ferric rGAPDH-heme = Ferric rGAPDH-heme (Oryctolagus cuniculus, UniProt P46406); assay type: binding, rabbit
# Sequence of Ferric rGAPDH-heme (P46406 2-333): as the sequence (P46406 2-333 limits assumed) above
# rGAPDH [3] = biological target: T1, rGAPDH; assay: Kinetics of heme transfer from GAPDH to apo-myoglobin, koff; assay type: binding, rabbit
# rGAPDH [4] = biological target: T1, rGAPDH; assay: Binding of pre-reduced heme to rGAPDH; set-up: species or system rabbit; conditions: after 10 min
# rGAPDH [5] = biological target: T1, rGAPDH; assay: Spectrophotometric titration of GAPDH with hemin; assay type: binding, rabbit
# rGAPDH [6] = biological target: T1, rGAPDH; assay: Stopped-flow kinetics of heme binding to GAPDH, kon; set-up: species or system rabbit; conditions: ferric heme, 10 °C
# How it was run: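 N-terminally His6-tagged rabbit GAPDH, expressed in E. coli BL21(DE3) and Ni-NTA purified. Freshly prepared hemin (5 µM) was mixed by stopped-flow at 10 °C with rGAPDH at 10–80 µM in 100 mM EPPS pH 7.6, 150 mM NaCl and 10% glycerol. Traces were collected on a diode array detector, and kobs was obtained from single-exponential fits.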
# rGAPDH [7] = biological target: T1, rGAPDH; assay: GAPDH dehydrogenase activity assay; assay type: biochemical, rabbit; conditions: data not shown
# How it was run: (§1)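 NADH formation was followed at 340 nm (ε340 = 6.22 mM−1cm−1) in 40 mM triethanolamine, 50 mM Na2HPO4, 0.2 mM EDTA, pH 8.9, with 2 mM NAD and 2 mM D-glyceraldehyde 3-phosphate. Reactions were started with ~1 µg enzyme. The rabbit enzyme was N-His6, Ni-NTA purified; the human enzyme was a GST fusion cleaved with thrombin. Both were expressed in E. coli.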
# hGAPDH = hGAPDH (Homo sapiens, UniProt P04406); assay: GAPDH dehydrogenase activity assay; assay type: biochemical; conditions: data not shown
# Sequence of hGAPDH (P04406 2-335 limits assumed): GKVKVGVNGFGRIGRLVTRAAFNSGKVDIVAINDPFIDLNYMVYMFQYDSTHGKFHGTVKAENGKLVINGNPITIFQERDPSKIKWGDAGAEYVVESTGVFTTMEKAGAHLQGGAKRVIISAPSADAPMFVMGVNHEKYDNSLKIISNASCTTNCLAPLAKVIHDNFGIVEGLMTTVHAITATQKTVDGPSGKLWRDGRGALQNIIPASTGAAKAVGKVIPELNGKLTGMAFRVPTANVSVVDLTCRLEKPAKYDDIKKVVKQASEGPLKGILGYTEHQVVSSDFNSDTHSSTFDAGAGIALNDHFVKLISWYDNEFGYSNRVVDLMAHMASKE
# How it was run: as §1
# [8] = biological target: Nuclear hormone receptor, Rev-erb β; conditions: read-out: Kd (direct), ref [14], cited from earlier work
# Sperm whale Mb = conditions: ref [56]; cited from earlier work
# [9] = biological target: HRI (heme regulated inhibitor), eIF2α; conditions: ref [60], cited from earlier work
# BSA = conditions: cited from earlier work
# Apo-DHR51-LBD = conditions: read-out: Kd (direct); ref [81]; cited from earlier work
# CcmE = conditions: ref [82], cited from earlier work
# HasAp = conditions: ref [34], cited from earlier work
# HtsA = conditions: ref [83], cited from earlier work
# Shp = conditions: ref [84], cited from earlier work
# HTP (PhuT) = conditions: ref [21], cited from earlier work
# PhuS = conditions: ref [57]; cited from earlier work
# pa-HO = conditions: ref [57], cited from earlier work
# Rv0203 = conditions: ref [85], cited from earlier work
# nitrobindin = conditions: ref [68]; cited from earlier work
# [10] = Redox potentiometry of rGAPDH-heme; assay type: physicochemical; conditions: titration of ferric complex with dithionite
# [11] = CO-saturated buffer (1 mM final concentration), 10 °C
# [12] = fit of Equation 2 to fast phase
# [13] = pH 7.4 (Tris, 100 mM, 10% glycerol), room temperature
# Sequence of Fe(II)-GAPDH (ferrous rGAPDH-heme) (P46406 2-333): as the sequence (P46406 2-333 limits assumed) above
compound,measurement,setting,value
"[C-]#[O+] [CO, carbon monoxide]","kobs, 6-coord, 420 nm",[1],1.2 s⁻¹
same,kobs1 (fast phase) of CO binding,[1]; [11],1.5 s⁻¹
same,kobs2 (slow phase) of CO binding,[1]; [11],0.068 s⁻¹
same,rate of distal ligand displacement by CO,[1]; [CO]>0.2 mM,1.75 s⁻¹
same,axial ligand dissociation rate constant k−Y,[1]; [12],~ 2 s^−1
same,ligand rebinding rate ratio kY/k'CO,[1]; [12],~ 0.1 mM
same,"kobs 5-coord, 410 nm","[1]; saturating [CO], [rGAPDHtetramer]/[heme] < 1:1",4.3 s⁻¹
same,rebinding rate ratio for displacement of Cys^52 by CO,CBS,106 µM
"C=Cc1c(C)c2cc3[nH]c(cc4nc(cc5nc(cc1[nH]2)C(C)=C5CCC(=O)[O-])C(CCC(=O)[O-])=C4C)c(C)c3C=C.[Co+2] [Co(III)-protoporph IX, Co(III)-protoporphyrin IX]",Binding to GAPDH (Comments),rabbit GAPDH; [13],"LS, red-shift"
same,Binding to GAPDH (Comments),"rabbit GAPDH; pH 7.4 (Tris, 100 mM, 10% glycerol), room temperature, listed as Co(III)-protoporphyrin IX",bound
"CCOC(=O)OC(=O)OCC [DEPC, diethylpyrocarbonate]",effect of DEPC on preformed rGAPDH-heme spectral properties,rGAPDH [2],did not alter; also recorded: had no effect; also recorded: does not alter
same,effect of DEPC treatment of heme-free rGAPDH on heme binding,rGAPDH [2],abolished the protein’s ability to bind heme; also recorded: hampered heme binding completely; also recorded: unable to bind heme
"C=CC1=C(C)c2cc3[nH]c(cc4nc(cc5[nH]c(cc1n2)c(C)c5CCC(=O)O)C(CCC(=O)O)=C4C)c(C)c3C=C [Protoporph IX, Protoporphyrin IX]",Binding to GAPDH (Comments),rabbit GAPDH; [13],No binding
[N-]=[N+]=[N-] [azide],binding to ferric rGAPDH-heme / displacement of distal ligand (as summarised),Ferric rGAPDH-heme,unable to bind; also recorded: not displaced
C=CC1=C(C)c2cc3[n-]c(cc4[n-]c(cc5nc(cc1n2)C(C)=C5C=C)c(C)c4CCC(=O)O)c(CCC(=O)O)c3C.[Fe+2] [ferrous heme],koff of ferrous (reduced) heme,"rGAPDH [3]; ferrous heme, 25 °C, anaerobic, single exponential",0.0042 s⁻¹
same,fraction of total available reduced heme forming a complex with rGAPDH,rGAPDH [4],18%
"C=CC1=C(C)c2cc3[n-]c(cc4[n-]c(cc5nc(cc1n2)C(C)=C5C=C)c(C)c4CCC(=O)O)c(CCC(=O)O)c3C.[Cl-].[Fe+3] [hemin, Fe(III)-protoporphyrin IX]",Kd,"rGAPDH [5]; read-out: Kd (direct), Wild type rGAPDH",0.024 µM
same,Kd,"rGAPDH [5]; read-out: dissociation constant (Kd), direct titration, 10 µM rGAPDH, hemin 0–35 µM, 100 mM Tris pH 7.4, 10% glycerol",0.024 µM
same,kon,rGAPDH [6],17800 M⁻¹ s⁻¹
same,koff1 (fast phase),"rGAPDH [3]; ferric heme, 10 °C, bi-exponential fit",0.007 s⁻¹
same,Kd,"rGAPDH [3]; read-out: Kd (koff/kon) (M), from fast koff, Wild type rGAPDH",3.9e-07 M
same,Kd,"rGAPDH [3]; read-out: Kd (koff/kon) (M), from slow koff, Wild type rGAPDH",1.9e-08 M
same,Kd,"rGAPDH [3]; read-out: approximate affinities from koff/kon, ferric heme, 10 °C",1.9e-08 to 3.9e-07 M
same,Binding to GAPDH (Comments),rabbit GAPDH; [13],"LS, red-shift"
same,effect of heme binding on dehydrogenase activity,rGAPDH [7],does not affect
same,effect of heme binding on dehydrogenase activity,hGAPDH,does not affect
same,Kd,[8]; Rev-erb β (oxidized),0.117 µM
same,Kd,[8]; Rev-erb β (reduced),0.023 µM
same,koff,Sperm whale Mb,8.4e-07 s⁻¹
same,kon,Sperm whale Mb,7.6e+07 M⁻¹ s⁻¹
same,Kd,[9]; read-out: Kd (koff/kon),0.00014 µM
same,koff,[9],0.0015 s⁻¹
same,kon,[9],1.1e+07 M⁻¹ s⁻¹
same,heme dissociation rate,"BSA; BSA-heme, ref [65]",10^−2 s^−1
same,Kd,"BSA; read-out: Kd (koff/kon), ref [56]",0.00022 µM
same,koff,BSA; ref [56],0.011 s⁻¹
same,kon,BSA; ref [56],5e+07 M⁻¹ s⁻¹
same,Kd,Apo-DHR51-LBD,0.43 µM
same,Kd,"CcmE; read-out: Kd (direct) (M), high affinity",2e-07 M
same,Kd,"CcmE; read-out: Kd (direct) (M), low affinity",1e-05 M
same,Kd,HasAp; read-out: Kd (koff/kon),35 µM
same,kon,HasAp,1.6e+07 M⁻¹ s⁻¹
same,Kd,HtsA; read-out: Kd (koff/kon),8 µM
same,kon,HtsA,8e+07 M⁻¹ s⁻¹
same,Kd,Shp; read-out: Kd (koff/kon),22 µM
same,kon,Shp,1.6e+06 M⁻¹ s⁻¹
same,Kd,HTP (PhuT); read-out: Kd (direct),1200 µM
same,koff,HTP (PhuT),0.00038 s⁻¹
same,koff,PhuS,0.036 s⁻¹
same,kon,PhuS,180000 M⁻¹ s⁻¹
same,Kd,pa-HO; read-out: Kd (koff/kon),0.6 µM
same,koff,pa-HO,0.066 s⁻¹
same,kon,pa-HO,110000 M⁻¹ s⁻¹
same,Kd,Rv0203; read-out: Kd (koff/kon),0.00062 µM
same,koff,Rv0203,0.082 s⁻¹
same,kon,Rv0203,1.3e+08 M⁻¹ s⁻¹
same,heme loss rate,nitrobindin,3.6e-05 s⁻¹
c1c[nH]cn1 [imidazole],binding to ferric rGAPDH-heme (spectral shift),Ferric rGAPDH-heme,did not bind
same,binding to ferric rGAPDH-heme / displacement of distal ligand (as summarised),Ferric rGAPDH-heme,unable to bind
N#C[S-].[Na+] [thiocyanate],binding to ferric rGAPDH-heme (spectral shift),Ferric rGAPDH-heme,did not bind
"Fe(III)-2,4-diacetyldeuteroporph IX",Binding to GAPDH (Comments),rabbit GAPDH; pH 7.4,"LS, partial binding, red-shift"
Fe(III)-deuteroporph IX,Binding to GAPDH (Comments),rabbit GAPDH; pH 7.4,"LS, red-shift"
Fe(III)-mesoporph IX,Binding to GAPDH (Comments),rabbit GAPDH; pH 7.4,"LS, red-shift"
GAPDH-heme: pre-formed complex of rabbit GAPDH with heme,"midpoint potential, reductive titration",[10],−153 ± 4 mV
Zn(II)-protoporph IX,Binding to GAPDH (Comments),rabbit GAPDH; pH 7.4,"LS, partial binding, red-shift"
